Screens: PubChem, several laboratories
Neddyl block: inhibitors of human cullin neddylation. AID 651699. hit rate 0.58% among 360,000. calls only at 25 µM. P61081+Q13564. TR-FRET cullin neddylation, biochemical; in the data active = inhibition above about 36%
proCasp7 act: counter-screen for procaspase-3 activators: activators of human procaspase-7; recombinant procaspase-7, Ac-DEVD-pNA absorbance 405 nm; D23A/D198A/D206A triple mutant, cannot self-cleave; scale: DMSO 0, 5 µM enzyme 100; activation, % at 8.5 µM; hit rate 0.093% among 330,000; AID 463210;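 active = percent activation above the screen-wide mean plus 3 SD, cut at about 25% in these data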
Target sequence (P55210 whole entry D23A/D198A/D206A): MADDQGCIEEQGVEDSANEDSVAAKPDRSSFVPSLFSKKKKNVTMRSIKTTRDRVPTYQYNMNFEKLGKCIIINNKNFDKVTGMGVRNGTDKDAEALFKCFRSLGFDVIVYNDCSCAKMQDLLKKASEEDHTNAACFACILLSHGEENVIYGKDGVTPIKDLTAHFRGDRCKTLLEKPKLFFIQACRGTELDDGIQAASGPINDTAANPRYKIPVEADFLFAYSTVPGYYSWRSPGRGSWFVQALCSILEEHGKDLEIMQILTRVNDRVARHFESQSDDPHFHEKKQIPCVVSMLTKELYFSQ
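buffer or medium = Zinc-free HEPES/NaCl buffer, pH 7.4 | material = Procaspase-7 triple mutant (PC-7 D3A) | input = 2 µM procaspase-7 mutant as dispensed | signal = Epi-absorbance of released pNA at 405 nm, two timepoints | timing = 1 h preincubation, 2 h reaction | replicates = singlicate compound testing | evaluation = % activation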
KLK7 zymogen act: activators of human kallikrein-7 zymogen | activation, % at 7 µM | AID 652039 | purified proKLK7, EDANS-DABCYL substrate fluorescence; 100% is mature enzyme control, 0% vehicle | hit rate 0.9% among 370,000 | P49862;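 active = activation above the mean of all tested compounds plus 3 SD, computed per campaign excluding outliers beyond control limits, cut at about 13% in these data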
procasp3 activ: activators of human procaspase-3; recombinant procaspase-3 D3A, Ac-DEVD-pNA absorbance 405 nm; activation, % at 8.5 µM; hit rate 0.11% among 330,000; AID 463141;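 active = activation above the mean of all tested compounds plus 3 SD, cut at about 21% in these data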;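 note: 0% = DMSO alone and 100% = DMSO wells spiked with extra 5 µM PC-3 D3A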
Target sequence (P42574 whole entry D9A/D28A/D175A): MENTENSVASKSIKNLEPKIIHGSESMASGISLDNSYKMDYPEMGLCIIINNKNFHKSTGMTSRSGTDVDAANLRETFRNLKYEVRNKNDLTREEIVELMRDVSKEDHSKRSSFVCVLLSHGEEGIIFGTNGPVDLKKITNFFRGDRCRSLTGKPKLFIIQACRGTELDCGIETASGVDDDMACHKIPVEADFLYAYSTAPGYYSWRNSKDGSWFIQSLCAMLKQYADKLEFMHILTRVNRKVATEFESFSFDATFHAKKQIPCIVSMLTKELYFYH
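Assay system – Procaspase-3 D3A mutant · Benchmarks – DMSO low control, extra-enzyme high control · Technique – 405 nm absorbance of p-nitroaniline, reads at 0 and 120 min · Doses – 8.5 µM nominal · Measure – % activation between DMSO and enzyme-spiked controls · Also added – Ac-DEVD-pNA chromogenic peptide substrate · Schedule – 1 h compound preincubation, 2 h substrate hydrolysis at 25 °C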
KLK7 act conf: proKLK7 activation, confirmation | shares compounds with KLK7 zymogen act | purified proKLK7, EDANS-DABCYL substrate fluorescence; scaled: vehicle 0, mature enzyme 100 | activation, % at 7 µM | hit rate 68% among 3,200;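 active = activation, as change over the incubation, above the mean of all tested compounds plus 3 SD, cut at about 13% in these data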
EDANS interfere: fluorescence interference counter-screen for KLK7 activators; activation, % at 7 µM; AID 686952; EDANS-DABCYL substrate fluorescence interference, no enzyme, 4 h; solvent 0%, active enzyme control 100%; hit rate 80% among 3,200; shares compounds with KLK7 zymogen act;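 active = activation above the all-compound mean plus 3 SD, ignoring values outside control-based bounds, cut at about 4.8% in these data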;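 note: value is the 4 h activation minus the activation read at time zero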
K7 EDANS ctr: counter-screen for kallikrein-7 activators: EDANS-DABCYL interference, dose response; AID 720493; shares compounds with KLK7 zymogen act; hit rate 20% among 250; EC50, µM; EDANS-DABCYL peptide fluorescence interference, no enzyme;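 active = compounds that raise the fluorescence signal in this interference counterscreen, with EC50 at or below 10 µM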;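 note: intact quenched peptide substrate alone read at 355 nm excitation and 520 nm emission; signal is fluorescence gain from T0 to T4 after four hours at room temperature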
Numbers without * were called inactive; i = inactive; · = no result given; ! = a repeat was not active. A selection: hits, their analogues and other compounds. The true share with any hit is near 1.6%.

SMILES | Neddyl block | proCasp7 act | KLK7 zymogen act | procasp3 activ | KLK7 act conf | EDANS interfere | others
Cc1cccc(C2Nc3ccccc3C(=O)N2c2ccc(F)cc2)n1 (stereo not given) | · | 13 | 28* | -1 | 23* | 21*
CN(C)CCCNS(=O)(=O)c1ccc(N2CCC(c3ccc(Cl)cc3)=N2)cc1 | · | 7 | 24* | 8 | 66* | 62*
OCCC(N1CCOCC1)C(O)(c1ccccc1)c1ccccc1 (stereo not given) | · | · | 0 | · | · | ·
CC1(C)CC(=O)c2cc(OCC(=O)N3CCCCCC3)ccc2O1 | · | 4 | 26* | 4 | 68* | 75*
CCC1(C)Cc2ccccc2-c2nc(NCCO)[nH]c(=O)c21 (stereo not given) | · | -4 | 23* | 2 | -24 | -31
CCc1cc(=O)oc2c(CNCc3ccc(OC)cc3OC)c(O)c(Cl)cc12 | · | 7 | 44* | 0 | 70* | 67*
Cc1ccc2nc3c(cc(C(=O)NCCc4ccccc4)c(=N)n3CCCN3CCOCC3)c(=O)n2c1 | · | -14 | 17* | -11 | -2 | -2
CCOC(=O)c1nn(-c2ccc(F)cc2)c2nc(-c3ccccc3)c(C#N)c(=O)n12 | i | -5 | 40* | -1 | 138* | 146*
Cc1cc(O)ccc1NS(=O)(=O)c1ccc2c3c(cccc13)C(=O)N2 | i | 17 | 81* | 0 | 86* | 98*
Cc1cc(NCCCN(C)C)n2c(nc3ccccc32)c1C#N | · | 5 | 72* | 0 | 72* | 69*
Cc1cc(-c2cc(NC(=O)Cc3c[nH]c4ccccc34)ccc2N(C)c2cccnc2)ccc1F | · | · | -1 | · | · | ·
CCCCN(CC)CCNC(=O)c1cc2c(=O)n(CC)c3ccccc3c2s1 | · | 10 | 14* | 12 | -1 | -3
COc1cc2c(cc1OC)CN(Cc1nc3ccsc3c(=O)[nH]1)CC2 | i | -3 | 31* | -11 | 8 | 13*
COc1cccc(CN2CC(C(=O)NCCc3cn4cccnc4n3)CCC2=O)c1 (stereo not given) | · | · | 19* | · | 19* | 14* | K7 EDANS ctr=9.7*
CCCN(C(=O)C(C)Oc1cccc(Cl)c1)c1c(N)n(Cc2ccccc2)c(=O)[nH]c1=O (stereo not given) | i | 1 | 0 | 4 | · | ·
Cc1cc(=O)oc2cc(OC(C)C(=O)O)c(Cl)cc12 (stereo not given) | i | 5 | 0 | -3 | · | ·
COc1ccc(CCNC(=O)C(C)OC(=O)c2nsc(Cl)c2Cl)cc1OC (stereo not given) | i | -4 | -1 | 8 | · | ·
CCOc1ccc(/C=N/NC(=O)c2nnn(-c3nonc3N)c2-c2ccc(OCC)cc2)cc1 | i | -11 | -10 | 6 | · | ·
COc1ccccc1-c1coc2c(CN3CCC(C)CC3)c(O)ccc2c1=O | · | 2 | 57* | 5 | 64* | 63*
O=C(O)CCC(=O)c1cccc2ccccc12 | i | 2 | 1 | 4 | · | ·
Cc1ccccc1C=Nc1ccccc1C(N)=O | · | -6 | 18* | 0 | 28* | 29*
CN(C)/C=N/c1nc2nccc(-c3cccc(Cl)c3)n2n1 | · | -5 | 15* | 4 | 34* | 45*
CN(C)CCCNc1oc(/C=C/c2ccccc2)nc1C#N | i | 2 | 1 | -2 | · | ·
Cc1ccc(N(C)S(=O)(=O)c2c(C)noc2/C=C/N(C)C)cc1 | i | 7 | 0 | -5 | · | ·
COc1cc2c(cc1OC)C(=O)CCS2 | · | 5 | 14* | 5 | 16* | 22*
SMILES | Neddyl block | proCasp7 act | KLK7 zymogen act | procasp3 activ | KLK7 act conf | EDANS interfere | others
O=C(C=Cc1ccco1)c1cc(Cl)ccc1O | i | · | 35* | · | 0 | 1
CC(=O)c1ccc(NC(=O)COC(=O)CCC2CCCC2)cc1 | i | -11 | 0 | -2 | · | ·
O=C(C(=O)N1CCN(c2ccccc2F)CC1)c1cn(CC(=O)N2CCCC2)c2ccccc12 | i | · | -1 | · | · | ·
CC1CC(=O)C2=C(C1)Nc1ncnn1C2c1ccccc1 (stereo not given) | i | -1 | 0 | -5 | · | ·
COc1ccc(C2Nc3ccccc3C(=O)N2Cc2ccco2)cc1CN1C(=O)c2ccccc2C1=O (stereo not given) | i | 0 | 30*! | -7 | 11 | 5.8*
CCOC(=O)c1sc(NC(=O)c2ccc(S(=O)(=O)N(C)C)cc2)cc1C | · | -5 | 2 | -7 | · | ·
CCOC(=O)CC[C@H]1CC[C@]2(CCCN(C(=O)c3ccco3)C2)O1 | · | · | 0 | · | · | ·
COc1ccc(C2=Nc3ccccc3N(C(=O)c3ccc4ncccc4c3)C2C(=O)NC2CCCC2)cc1 (stereo not given) | i | · | 3 | · | · | ·
O=C(N/N=C/c1cccc(O)c1)c1cc(-c2ccccc2)nc2ccccc12 | i | 6 | 1 | 6 | · | ·
CC(=O)c1sc(NC(=O)C(C)C)nc1C | i | -1 | 0 | -4 | · | ·
CCn1c2ccccc2c2cc(C=NNC(=O)c3cc(-c4ccc(OC)cc4)n[nH]3)ccc21 | · | · | 50* | · | -13 | -32
CCOc1ccccc1C(=O)Oc1ccc2ccc(=O)oc2c1 | · | 0 | 190* | -23 | 305* | 248*
Cc1ccc(C2C=C(c3ccc4c(c3)OCO4)Nc3ncnn32)cc1 (stereo not given) | · | 5 | 15* | -9 | -15 | 9.2*
O=S(=O)(c1ccc(N2CCC(c3ccc(Cl)cc3)=N2)cc1)N(CCO)CCO | i | 5 | -374 | 6 | · | ·
CCOc1ccc(OCCNC(=O)c2cc(C3CC3)nc3c2cnn3C(C)C)cc1 | i | · | 0 | · | · | ·
CCOC(=O)C1CCN(C(=O)c2cc3c(=O)n4cccc(C)c4nc3s2)CC1 | · | 1 | 0 | 10 | · | ·
COc1ccc(CNCc2ccc3ccccc3c2)c(OC)c1 | i | 3 | -1 | 1 | · | ·
CCC(=O)Oc1ccc2c(C)cc(=O)oc2c1C | · | 1 | 422* | -37 | 697* | 675*
Cc1ccc(-n2nc(C)c3c2NC2=C(C(=O)CC(C)(C)C2)C3c2ccccc2OCC(=O)O)cc1 (stereo not given) | · | -2 | 44* | 0 | 33* | 35*
CCCCN(CC)CCCNC(=O)c1cc2c(=O)n(CC)c3ccccc3c2s1 | · | 0 | 11 | 6 | · | ·
COc1cccc(C(=O)/C=C/c2ccc(OCC#N)c(OC)c2)c1 | i | -2 | -1 | -4 | · | ·
O=C(NC1CCCC1)c1cc2c(=O)n3ccccc3nc2s1 | · | -5 | 61* | 1 | 75* | 66*
N#Cc1cc(-c2cccc(Cl)c2)c[nH]c1=O | i | 16 | 3 | 5 | · | ·
O=C(NC1CCCCN(Cc2cccc(C(F)(F)F)c2)C1=O)c1ccc(Cl)c(Cl)c1 (stereo not given) | · | · | 0 | · | · | ·
Cc1c(O)c(CN2CCCC2)cc2c3c(c(=O)oc12)CCC3 | · | 8 | 70* | 5 | 67* | 65*
